In the library only some 1.4% were active in any assay of this set; here they are far more common.
ATG4B inhibitor – ATG4B protease inhibitors, primary screen, biochemical, fluorescence, uHTS. ATG4B cleavage of LC3-PLA2, NBD-HPC fluorescence, 1 h. AID 504462, 2011. Cysteine protease ATG4B (Homo sapiens), Q9Y4P1. 340,000 tested, 0.51% active. inhibition, % at 8.33 µM; in the data active = inhibition above about 40%
Target sequence (Q9Y4P1 whole entry, looked up): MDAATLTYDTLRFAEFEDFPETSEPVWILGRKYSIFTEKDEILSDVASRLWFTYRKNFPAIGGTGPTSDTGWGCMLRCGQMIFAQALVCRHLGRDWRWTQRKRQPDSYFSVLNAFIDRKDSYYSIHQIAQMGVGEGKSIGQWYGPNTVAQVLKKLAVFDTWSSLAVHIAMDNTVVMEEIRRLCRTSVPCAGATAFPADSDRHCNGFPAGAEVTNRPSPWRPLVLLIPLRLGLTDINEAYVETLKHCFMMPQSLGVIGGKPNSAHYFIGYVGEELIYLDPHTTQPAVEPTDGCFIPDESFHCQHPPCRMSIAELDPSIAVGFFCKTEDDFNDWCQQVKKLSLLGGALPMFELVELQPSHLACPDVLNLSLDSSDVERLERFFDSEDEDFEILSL
CTSL1 counter – Fasciola hepatica cathepsin L1 inhibitors, primary screen, counter-screen for PFM18AAP inhibitor project, biochemical, QFRET, fluorogenic peptide substrate; inhibition, % at 5.96 µM; recombinant F. hepatica cathepsin L1, Z-Leu-Arg-MCA fluorescence; 300,000 tested, 0.49% active;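 active = inhibition above the mean of all tested compounds plus 3 SD, set per screening campaign, cut at about 17% in these data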;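 note: 0% = plate median of test compound wells and 100% = 1 µM Z-Phe-Ala-diazomethylketone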
Diaph inh CS – diaphorase inhibitors and chemical oxidizers, primary screen, counter-screen for diaphorase-coupled primary assays, biochemical, uHTS, resorufin fluorescence; diaphorase resazurin-to-resorufin fluorescence, NADH, 16 min; bacterial (C. kluyveri) enzyme, not human; inhibition, % at 20 µM; 190,000 tested, 0.69% active;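 active = primary screen inhibition at 20 µM above a set limit, cut at about 50% in these data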;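 note: plate controls were DMSO with full reaction for no effect and wells lacking NADH for full effect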
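Test system: bacterial diaphorase enzyme (C. kluyveri); Quantity: 0.14 U/mL diaphorase, enzyme working solution; Times: reaction incubation of 16 min at room temperature; Measured by: fluorescence of resorufin formed from resazurin, Ex 544/Em 590 nm; Benchmarks: positive control minus NADH, DMSO neutral control.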
HKDC1 inh – HKDC1 hexokinase inhibitors, primary screen, biochemical, fluorescence, uHTS. Q2TB90. recombinant HKDC1, G6PDH/diaphorase resazurin coupled fluorescence. inhibition, % at 20 µM. 340,000 tested, 0.16% active. AID 493160, 2011;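 active = inhibition above about 35% when tested at 20 µM, limit read from the data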;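 note: plate controls were DMSO wells with enzyme for no effect and DMSO wells lacking enzyme for full effect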
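test system = in-house recombinant HK5 (HKDC1) enzyme | amount = HKDC1 at 5 µg/mL | control set = DMSO-enzyme wells negative, buffer-substituted wells positive | compound = one dose of 20 µM, 1% DMSO | schedule = reaction time 90 min, room temperature, protected from light | technique = resorufin fluorescence at 613 nm | reagent = glucose with 1 mM ATP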
Diaphorase act – compounds boosting diaphorase resazurin reduction – biochemical, uHTS, resorufin fluorescence, counter-screen for diaphorase-coupled primary assays, primary screen; Diaphorase/resazurin coupled assay, 16 min; stronger effect = higher value; 1 = vehicle wells, 0 = NADH-free wells; activation factor at 20 µM; 190,000 tested, 0.005% active;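 active = diaphorase activity raised at least twofold by the compound at 20 µM; inactive = activation factor below 2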
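Material: purified diaphorase enzyme from Clostridium kluyveri / Medium: HEPES pH 7.4 buffer with MgCl2 and Tween 20 / Schedule: enzyme reaction of 16 min at room temperature / Measured by: resorufin fluorescence, excitation 544 nm, emission 590 nm / Evaluation: rise in resorufin formation, marking diaphorase activation or chemical reduction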
ATG4B conf – ATG4B protease inhibitors, retest, confirmation, biochemical, fluorescence, single concentration; inhibition, % at 8.33 µM; shares compounds with ATG4B inhibitor; 320 tested, 92% active; ATG4B protease fluorescent substrate cleavage assay; in the data active = inhibition above about 39%
PLA2 ctr – PLA2 enzyme inhibition, counter-screen for ATG4B inhibitor project, biochemical, single concentration, uHTS hits; shares compounds with ATG4B inhibitor; purified PLA2, NBD-C6-HPC fluorescence, 45 min; inhibition, % at 8.33 µM; 1,600 tested, 66% active; in the data active = inhibition above about 50%
* = called active by the depositor; x = no result shown.

SMILES	ATG4B inhibitor	CTSL1 counter	Diaph inh CS	HKDC1 inh	Diaphorase act	PLA2 ctr	others
CCc1ccc(NC(=S)NC(=O)c2c(-c3ccccc3Cl)noc2C)cc1	-3	-2	x	1	x	x
C[C@@H](C(=O)O)[C@@H]1C[C@@]1(C)[C@@H](NC(=O)OCc1ccccc1)c1ccccc1	-2	-1	12	-3	0.9	x
CC1CCCN(S(=O)(=O)c2cccc(C(=O)NCC3CCCO3)c2)C1 (stereo not given)	-3	x	x	-4	x	x
COc1cccc(C(=O)NCCSc2ccc(C)cc2)c1	-7	4	6	16	0.9	x
CC1CCN(C(=O)c2ccc3c(c2)NC(=O)/C(=C/c2ccccc2)S3)CC1	56*	-2	x	2	x	76*
CCCCCCCCCCCCCCC(O)C[N+](C)(CCO)CCO (stereo not given)	43*	x	x	5	x	42	ATG4B conf=64*
COCCNc1nc(CSc2ccccc2)nc2sc(C)c(C)c12	46*	-2	11	-5	0.9	49
O=C(CSc1nc2c(c(=O)n1-c1ccc(Cl)cc1)SCC2)Nc1nccs1	61*	3	3	-2	1	80*
Cc1nc2c(C(=O)NCCC(C)C)c[nH]n2c(=O)c1Cc1ccccc1F	51*	7	10	-6	0.9	63*
O=C(CCCOC(=O)c1ccc(O)cc1O)c1ccc(Br)cc1	-2	x	x	-1	x	x
Fc1ccc(CNC(=S)NCc2ccc(F)cc2)cc1	42*	1	x	-4	x	45	ATG4B conf=69*
Cc1ccc(S(=O)(=O)c2nc(S(C)(=O)=O)sc2N2CCC(C)CC2)cc1	-5	-2	x	0	x	x
O=C(Cc1cccc(NC(=O)C2CCN(C(=O)C3CCC3)CC2)c1)Nc1cccc(C(=O)N2CCCC2)c1	-5	x	x	1	x	x
Cc1nc2c(C(=O)NCc3ccc(F)cc3)c[nH]n2c(=O)c1Cl	24	5	16	-4	0.8	x
Cn1cccc1C(=O)NC(=O)COC(=O)c1cc(S(=O)(=O)N2CCCCC2)ccc1Cl	51*	-7	19	-3	0.8	52*
S=C(Nc1cccc(Cl)c1)Nc1ccccc1Oc1ccccc1	86*	2	15	13	0.9	88*
Cc1sc2nc(C3CC3)nc(N3CCN(C(=O)c4ccc(Cl)cc4)CC3)c2c1C	50*	5	x	4	x	69*
Cc1cccc(C(=O)c2cnc3ccccc3c2-c2ccccc2)c1	57*	1	1	6	1	59*
CN(CCOc1ccc(Cl)cc1)C(=O)Cc1ccc(S(=O)(=O)N2CCOCC2)s1	-14	x	x	-6	x	x
Cc1cc2c(=Cc3ccc(N(C)C)cc3)c3ccccc3n2[n+]1C	14	x	x	-4	x	x
CC(=O)Nc1cc(C(=O)N2CCc3ccccc3C2)ccc1Sc1ccc(Cl)cc1	40*	3	17	4	0.8	51*
Cc1cc(C)cc(N2C(=O)CN(Cc3ccccc3)C2=S)c1	70*	1	x	2	x	75*
CCOP(=O)(OCC)c1ccc2c(c1)C(=O)c1ccccc1CC2	-15	x	x	-4	x	x
COc1ccc(OC)c(-c2cc(C(=O)N3CCCc4ccccc43)no2)c1	47*	1	10	1	0.9	31	ATG4B conf=68*
CCCc1ccc(OC(=O)c2cccs2)cc1	43*	4	-8	-7	1.1	28	ATG4B conf=70*
CCc1ccc(N2C(=O)C(Cl)=C(N3CCCCCC3)C2=O)cc1	5	x	x	-3	x	x
Cc1nc2c(-c3ccc(Cl)cc3)cnn2c(N)c1-c1ccc(F)cc1	-4	1	x	3	x	x
O=C(NCCN1CCOCC1)c1cccc(NS(=O)(=O)c2ccc(Br)cc2)c1	-4	2	x	-31	x	x
Cc1ccc(NC(=O)COC(=O)c2ccc(Cl)nc2)cc1S(=O)(=O)N1CCCCC1	-16	x	x	-3	x	x
